This is a sample that favours compounds with a hit; in the whole collection about 1.8% have one here.
M4 PAM = potentiates acetylcholine response at human M4 receptor | P08173 | CHO-K1 hM4/Gqi5, Fluo-8 calcium fluorescence, ACh EC20; 0% = ACh EC20, 100% = maximal ACh | activation, % at 3 µM | 360,000 compounds, 0.4% hits | AID 624126;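 active means activation above its plate's cutoff, the mean activation of sample wells plus 3 SD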
CHRM4 antagonist = antagonists of human muscarinic M4 receptor (CHRM4); P08173; CHO-hM4 cells, ACh EC80, Fluo-8 calcium fluorescence; inhibition, % at 3 µM; 360,000 compounds, 0.73% hits; AID 624125;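 active means inhibition above its plate's cutoff, the mean inhibition of sample wells plus 3 SD, cut at about 27% in these data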
M5 PAM = CHRM5 positive allosteric modulation. activation, % at 3 µM. 360,000 compounds, 0.3% hits. P08912. CHO-K1 hM5, Fluo-8 calcium, ACh EC20 PAM; 0% = ACh EC20, 100% = ACh EC100;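 active means activation above the run cutoff, the mean activation of all test compounds plus 3 SD, cut at about 18% in these data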
Target sequence (P08912 whole entry, looked up): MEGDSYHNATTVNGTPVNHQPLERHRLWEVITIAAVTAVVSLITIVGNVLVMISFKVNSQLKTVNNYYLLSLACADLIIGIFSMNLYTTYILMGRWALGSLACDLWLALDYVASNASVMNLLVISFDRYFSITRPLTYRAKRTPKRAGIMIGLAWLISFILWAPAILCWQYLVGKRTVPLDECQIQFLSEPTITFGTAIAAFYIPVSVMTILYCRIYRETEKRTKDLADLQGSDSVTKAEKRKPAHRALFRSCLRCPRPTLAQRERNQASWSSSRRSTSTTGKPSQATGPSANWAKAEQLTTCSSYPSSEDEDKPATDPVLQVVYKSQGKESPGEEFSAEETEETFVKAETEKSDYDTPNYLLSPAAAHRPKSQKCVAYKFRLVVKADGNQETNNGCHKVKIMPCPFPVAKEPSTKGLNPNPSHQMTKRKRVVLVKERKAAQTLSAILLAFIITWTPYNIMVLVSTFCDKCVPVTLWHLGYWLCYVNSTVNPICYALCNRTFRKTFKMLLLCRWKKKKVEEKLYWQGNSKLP
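Replicates: One well per compound, no replicates | System: Human M5 receptor in CHO-K1 cells | Benchmarks: Low control EC20 acetylcholine (0%), high control EC100 acetylcholine (100%) | Probe or stimulus: Acetylcholine, EC20 level | Times: Fluo-8 loading 80 min at 37 °C plus 30 min room temperature | Signal: Intracellular calcium via Fluo-8 fluorescence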
CHRM5 agonist = CHRM5 agonism in calcium assay. CHO-K1 hM5 cells, Fluo-8 calcium fluorescence; 0% DMSO wells, 100% maximal acetylcholine response. activation, % at 3 µM. 360,000 compounds, 0.19% hits;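 active means activation above the run's mean over test compounds plus 3 SD, cut at about 23% in these data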;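 further: signal is peak over basal fluorescence ratio across the kinetic read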
CHRM4 agonist = CHRM4 agonism in calcium assay. P08173. CHO-K1 hM4/Gqi5, Fluo-8 calcium fluorescence; vehicle 0%, full acetylcholine response 100%. activation, % at 3 µM. 360,000 compounds, 0.14% hits. AID 624127;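 active means activation above the run mean over all test wells plus 3 SD, cut at about 32% in these data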;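 further: peak over basal fluorescence ratio per well then scaled between controls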
CHRM5 antagonist = antagonists of human muscarinic M5 receptor (CHRM5) | CHO-hM5 cells, Fluo-8 calcium fluorescence, ACh EC80 | P08912 | 360,000 compounds, 0.59% hits | inhibition, % at 3 µM;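 active means inhibition above a per-plate cutoff, the mean of that plate's test compounds plus 3 SD, cut at about 27% in these data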
Of the large screens only hits and unclear results are named; the others gave an inactive call; ! = repeats disagree.

O=S(=O)(Nc1nc(SCc2ccc(Cl)cc2)n[nH]1)c1ccc(F)cc1	M5 PAM 22
O=c1[nH]c2cc3ccccc3cc2nc1-c1nnnn1Cc1ccccc1	none
N#CC1(NC(=O)COC(=O)C2=COCCO2)CCCCC1	CHRM4 agonist 113
Cc1cnc(C(=O)OCC(=O)NCc2cccc(Cl)c2)cn1	none
O=C(Nc1nnc([C@H]2C[C@H](O)[C@@H](CO)O2)s1)c1ccccc1F	none
CCOc1ccc(CCN2C(=S)N([C@@H](Cc3ccc(O)cc3)CN3CCC[C@@H]3CN3C(=S)NC[C@@H]3CC(C)C)C[C@@H]2Cc2ccccc2)cc1	M4 PAM 23.0
O=C(Nc1nnc([C@@H]2C[C@H](O)[C@@H](CO)O2)s1)c1cccc(OC(F)(F)F)c1	none
O=C(Cc1cc(=O)[nH][nH]1)N/N=C/C(Cl)=C/c1ccccc1	M4 PAM 35.1!
O=C(NCCCCCCNC(=O)c1ccccc1O)c1ccccc1O	CHRM5 antagonist 27.9
CNc1ccc(/C=C\CCCO)cn1	none
Cc1ccc(S(=O)(=O)NCCc2nc3ccccc3[nH]2)cc1	none
Cc1cc(/C=C2/SC(=S)N(c3cccc(C(F)(F)F)c3)C2=O)c(C)n1-c1cccnc1	CHRM4 antagonist 39
N#CCC(=O)Nc1ccc(C(=O)NNC(=S)NC2CC2)cc1	M4 PAM 25.3
Cc1nnc(SCC(=O)N2N=C(c3ccc(Cl)cc3)CC2c2ccco2)[nH]c1=O (stereo not given)	M4 PAM 23
CCNC(=O)C1(C)CCCN(Cc2ccc3ccccc3c2Br)C1 (stereo not given)	CHRM4 antagonist 35
Cc1cc(=O)[nH]c(SCC(=O)/C=C2\N(C)c3ccccc3C2(C)C)n1	CHRM4 antagonist 33, CHRM5 antagonist 31
CCOC(=O)C1CCCN(C(=O)Cc2ccc(C)cc2)C1 (stereo not given)	none
CN(C)S(=O)(=O)c1ccc(C(=O)Nc2ccc(CCC(=O)N3CCCC3)cc2)cc1	none
CC1CCN(Cc2ccc(NC(=O)CC3Oc4ccccc4NC3=O)cc2)CC1 (stereo not given)	CHRM4 antagonist 97.5, CHRM5 antagonist 37.3
Nc1nnc2cc(Br)ccc2n1	none
O=C(COC(=O)CCN1C(=O)C2CC=CCC2C1=O)Nc1ccc(Cl)cc1F (stereo not given)	none
CCN(CC(=O)Nc1ccccc1C(F)(F)F)C(=O)CSCC(=O)Nc1cc(C)on1	M4 PAM 23
CC(OC(=O)Cn1[nH]c(=O)c2ccccc2c1=O)C(=O)NC1(C#N)CCCCC1 (stereo not given)	none
COC(=O)c1c(O)cc(C(C)(C)C)n(-c2ccc(F)cc2)c1=O	M4 PAM 37
Cc1c(C(=O)NCCCn2ccnc2)oc2ccccc12	M5 PAM 18.4
C#CCOC(=O)CCCC(=O)NCCCCCCCC	M5 PAM 27
CCCCOC(=O)Nc1ccc(S(=O)(=O)Nc2onc(C)c2C)cc1	none
COc1ccc(Nc2c(CC(C)C)nc3nc(C)cc(C)n23)cc1	none
O=[N+]([O-])c1cccc(-c2c(-c3ccccc3)ncc3ccc(F)cc23)c1	none
C#Cc1ccc([C@H]2C=C(C(=O)NCc3ccccc3)O[C@@H](OCC)[C@@H]2CCCO)cc1	CHRM5 antagonist 34
CC1=NN(c2cccc(C(=O)O)c2)C(=O)/C1=C\C=C/c1ccccc1	M4 PAM 24.0
CN1/C(=C\P(=O)(N(C)C)N(C)C)C(C)(C)c2ccccc21	CHRM5 antagonist 34
CCCC(=O)Nc1ccc(-c2csc(NNC(C)=O)n2)cc1	M5 PAM 21
COc1ccc(OC)c(-c2c3cc(O)c(=O)cc-3oc3cc(O)c(O)cc23)c1	CHRM5 agonist 54.6, CHRM4 agonist 60.0
N#CNC(=Nc1ccccc1)SCc1ccc(C(=O)O)cc1	none
CCC[C@@H]1C=C(C(=O)OCC)[C@H](c2ccccc2)N1S(=O)(=O)c1ccc(C)cc1	none
COc1cccc(NC(=O)Nc2ccc(C(C)(C)C)cc2)c1	CHRM5 antagonist 34.8
CN(CC(=O)Nc1ccccc1Br)C(=O)CCSc1ccc(F)cc1	none
CC1=NOC(=O)/C1=C/c1ccc(-c2ccc(Cl)cc2)o1	CHRM4 antagonist 34
Cc1ccc(CS(=O)(=O)c2ncc(Cl)c(C(=O)Nc3ccc(OC(F)F)cc3)n2)cc1	CHRM4 antagonist 56
O=C(CSc1ncn[nH]1)NCc1ccccc1Cl	none
COc1ccc(F)cc1-c1cc(C(=O)NCc2ccccc2)[nH]n1	none
CC(=O)NC1(NC(C)=O)CCN(C)C(c2ccccc2)C1C (stereo not given)	CHRM5 agonist 26
CC1SC(c2ccc(F)cc2)N(CCc2ccccc2)C1=O (stereo not given)	none
CC(C)[N+](C)(C)CC#CC(O)(c1ccccc1)c1ccccc1	CHRM4 antagonist 99.3, CHRM5 antagonist 99.8
COc1ccccc1Cc1c(-c2ccc(C#N)cc2)nc2ccc(C)cn12	none
COc1ccc(CC(=O)NCCCCc2ccccc2)cc1OC	none
COc1ccc2nc(NC(=O)CSCC(=O)Nc3cc(C)on3)sc2c1	none
CN(C)c1ccc(/C=C/c2nc3ccccc3c(=O)n2-c2ccc(C(=O)O)cc2)cc1	CHRM5 agonist 26, CHRM4 agonist 55
O=C(NCc1ccc2c(c1)OCO2)OCc1ccccc1	none
O=C(COC(=O)c1ccc(Cl)c(S(=O)(=O)N2CCCCCC2)c1)NCc1ccccc1	none
CN(C(=O)COC(=O)C1=COCCO1)C1(C#N)CCCCC1	none
O=C(C[C@@H]1C/C=C/CC[C@@H](Cc2ccc(F)cc2)C(=O)O[C@@H](c2ccccc2)CNC1=O)NCCO	CHRM5 antagonist 30.9
COc1ccc(-n2cc(-c3ccccc3)c3c(N4CC(C)OC(C)C4)ncnc32)cc1 (stereo not given)	none
COc1cc(F)ccc1S(=O)(=O)N1CCN(C23CC4CC(CC(C4)C2)C3)CC1	none
Cc1ccc(NC(=S)NCc2ccc(S(N)(=O)=O)cc2)c(C)c1	CHRM4 antagonist 27.7
CCOC(=O)c1ccc(-c2c(-c3ccc4c(c3)OCO4)noc2C)cc1F	none
CCn1c(C)c(C(C)=O)c(N2CCN(C(c3ccccc3)c3ccccc3)CC2)nc1=S	CHRM4 antagonist 29

Screening results from PubChem BioAssay.
